In PMC10286277 (ACS Omega, 2023):

Experiments:
[1] = test system: pUC19 DNA; test: Hydrolytic DNA cleavage, gel electrophoresis without external agent or light; assay type: biochemical; conditions: 400 μM, control experiments
How it was run: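 pUC19 DNA (200 ng) in 50 mM Tris–HCl, pH 8, was incubated with test compound (0–400 μM) in 10 μL for 2 h at 37 °C, with no added agent and no light. Controls used Cu(OAc)₂·H₂O, free ligand or imidazole, each at 400 μM. Samples were run on 1% agarose in TAE (pH 8.4) for 1.5 h at 60 V, stained with 0.5 μg/mL ethidium bromide and imaged under UV for conversion to nicked circular form.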

[2] = test system: breast cancer MDA-MB-231; test: MTT cell viability assay; assay type: cell-based, human; conditions: MDA-MB-231, 24 h
How it was run: (§1)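 Cells were seeded at 2×10^4 per well, held overnight at 37 °C in humidified CO₂ and treated with test compound at […] for 24 h. MTT (0.5 mg/mL) was added for 4 h in the dark and then removed. Formazan was dissolved in DMSO and absorbance read at 570 nm.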

[3] = test system: cervical cancer HeLa; test: MTT cell viability assay; assay type: cell-based, human; conditions: 24 h
How it was run: as §1

Row | Molecule | DNA cleavage by starting materials alone [1] | sensitivity of cells in MTT cell viability assay (in words) [2] | IC50 [3] [µM]
1 | CC(=O)[O-].CC(=O)[O-].O.[Cu+2] [Cu(OAc)2·H2O, copper(II) acetate monohydrate] | No cleavage was detected | – | –
2 | 2-(2-Hydroxyphenyl)benzothiazoline | No cleavage was detected | – | –
3 | N.N.[Cl][Pt][Cl] [cisplatin, reference compound] | – | resistant | 30.9 ± 0.45
4 | c1c[nH]cn1 [imidazole] | No cleavage was detected | – | –
